Test results as given in ChEMBL document CHEMBL1144429, “Computational strategies in discovering novel non-nucleoside inhibitors of HIV-1 RT” (J Med Chem, 2005).

Each compound was assayed on CCRF-CEM (assay: Concentration required to protect CEM cells against Mutant Y181C Strain). Conditions: Homo sapiens; call rule not given here.
Assay type: functional, cell-based
Method in brief: (§1)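 CEM cell cultures were infected with mutant HIV-1 strains, each carrying a single NNRTI-resistance mutation in RT. EC50 is the concentration protecting CEM cells against HIV-induced cytopathogenicity by 50%.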
`Fc1cccc(F)c1C1SCc2nc3ccccc3n21` (configuration not stated) [THIAZOLOBENZIMIDAZOLE] was tested, and the EC50 was 13.8 µM.
Compound `O=c1[nH]c2ccc(Cl)cc2n1Cc1c(F)cccc1F` has an EC50 of over 20 µM.

The compounds below were run on MT4 (assay: Concentration required to reduce HIV-1-induced cytopathic effect in MT-4 cells; NA = not active). Conditions: not given.
Assay type: functional, cell-based, Homo sapiens
Method in brief: (§2)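 MT-4 cells infected with HIV-1. The read-out is protection against virus-induced cytopathic effect. EC50 is the concentration giving a 50% reduction of the cytopathic effect. Uninfected MT-4 cytotoxicity was run in parallel.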
`Oc1nc2ccc(Cl)cc2n1CC1CCCCC1` was tested, and the EC50 was “Not Active”.

The compounds below were run on CCRF-CEM (assay: Concentration required to protect CEM cells against Mutant Y188H Strain). Conditions: Homo sapiens.
Assay type: functional, cell-based
Method in brief: as §1
`Fc1cccc(F)c1C1SCc2nc3ccccc3n21` (configuration not stated) [THIAZOLOBENZIMIDAZOLE] gave an EC50 of 4.16 µM.
In the case of `O=c1[nH]c2ccc(Cl)cc2n1Cc1c(F)cccc1F`, the EC50 is reported as over 20 µM.

The compounds below were run against Human immunodeficiency virus type 1 reverse transcriptase (Human immunodeficiency virus 1, UniProt Q72547) (assay: Concentration required to inhibit in vitro RNA-dependent DNA polymerase activity of reverse transcriptase). Conditions: not given.
Method in brief: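 Recombinant HIV-1 RT. RNA-dependent DNA polymerase activity was measured in vitro. IC50 is the concentration inhibiting this polymerase activity by 50%.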
`Fc1cccc(F)c1C1SCc2nc3ccccc3n21` (configuration not stated) [THIAZOLOBENZIMIDAZOLE] gave an IC50 of 24.6 µM.
`Oc1nc2ccc(Cl)cc2n1Cc1ccc2ccccc2c1` was tested, and the IC50 was 5.2 µM.
`O=c1[nH]c2ccc(Cl)cc2n1Cc1c(F)cccc1F` was tested, and the IC50 was 2.86 µM.
Compound `CC(C)c1ccc(Cn2c(O)nc3ccc(Cl)cc32)cc1` has an IC50 of 16.2 µM.
`O=c1oc2ccc(Cl)cc2n1Cc1c(F)cccc1F` showed an IC50 of 20 µM.
`Oc1nc2ccc(Cl)cc2n1Cc1cccc2ccccc12` gave an IC50 of 12.7 µM.
`Oc1nc2cc(Cl)ccc2n1Cc1c(F)cccc1F` gave an IC50 of 60 µM.
`Oc1nc2ccc(Cl)cc2n1CC1CCCCC1` showed an IC50 of 50 µM.
Work on `Oc1nc2ccc(Cl)cc2n1Cc1c(Cl)cccc1Cl` yielded an IC50 of 7.5 µM.

These compounds were tested on CCRF-CEM (assay: Concentration required to protect CEM cells against Mutant L100I Strain). Conditions: Homo sapiens.
Assay type: functional, cell-based
Method in brief: as §1
In the case of `Fc1cccc(F)c1C1SCc2nc3ccccc3n21` (configuration not stated) [THIAZOLOBENZIMIDAZOLE], the EC50 is reported as 3.12 µM.
Compound `O=c1[nH]c2ccc(Cl)cc2n1Cc1c(F)cccc1F` has an EC50 of 2 µM.

These compounds were tested on MT4 (assay: Concentration required to reduce HIV-1-induced cytopathic effect in MT-4 cells). Conditions: Homo sapiens.
Assay type: functional, cell-based
Method in brief: as §2
For `Fc1cccc(F)c1C1SCc2nc3ccccc3n21` (configuration not stated) [THIAZOLOBENZIMIDAZOLE], the EC50 was 1.1 µM.
`Oc1nc2ccc(Cl)cc2n1Cc1ccc2ccccc2c1` was tested, and the EC50 was 6.35 µM.
`O=c1[nH]c2ccc(Cl)cc2n1Cc1c(F)cccc1F` showed an EC50 of 0.24 µM.
`CC(C)c1ccc(Cn2c(O)nc3ccc(Cl)cc32)cc1` showed an EC50 of 2.83 µM.
Work on `O=c1oc2ccc(Cl)cc2n1Cc1c(F)cccc1F` yielded an EC50 of 3.72 µM.
In the case of `Oc1nc2ccc(Cl)cc2n1Cc1cccc2ccccc12`, the EC50 is reported as 0.87 µM.
`Oc1nc2cc(Cl)ccc2n1Cc1c(F)cccc1F` was tested, and the EC50 was 29.6 µM.
Compound `Oc1nc2ccc(Cl)cc2n1Cc1c(Cl)cccc1Cl` has an EC50 of 3.79 µM.

What follows are compounds tested on MT4 (assay: Cytotoxic concentration required to reduce MT-4 cell viability). Conditions: Homo sapiens.
Assay type: functional
Method in brief: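 Viability of MT-4 cells was measured with compound alone, in parallel with the HIV-1 cytopathic-effect assay. CC50 is the concentration reducing MT-4 cell viability by 50%.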
`Fc1cccc(F)c1C1SCc2nc3ccccc3n21` (configuration not stated) [THIAZOLOBENZIMIDAZOLE] was tested, and the CC50 was 50 µM.
Compound `Oc1nc2ccc(Cl)cc2n1Cc1ccc2ccccc2c1` has a CC50 of over 405 µM.
For `O=c1[nH]c2ccc(Cl)cc2n1Cc1c(F)cccc1F`, the CC50 was over 424 µM.
Work on `CC(C)c1ccc(Cn2c(O)nc3ccc(Cl)cc32)cc1` yielded a CC50 of over 415 µM.
In the case of `O=c1oc2ccc(Cl)cc2n1Cc1c(F)cccc1F`, the CC50 is reported as over 382 µM.
With `Oc1nc2ccc(Cl)cc2n1Cc1cccc2ccccc12` the CC50 was 50 µM.
`Oc1nc2cc(Cl)ccc2n1Cc1c(F)cccc1F` showed a CC50 of over 424 µM.
Compound `Oc1nc2ccc(Cl)cc2n1CC1CCCCC1` has a CC50 of 9.5 µM.
`Oc1nc2ccc(Cl)cc2n1Cc1c(Cl)cccc1Cl` was tested, and the CC50 was 315 µM.

These compounds were tested on MT4 (assay: Ratio of CC50 to that of EC50). Conditions: not given.
Assay type: functional, Homo sapiens
Method in brief: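 Selectivity index is calculated as CC50/EC50. Both values come from the parallel MT-4 assays: cell viability for CC50 and protection from HIV-1-induced cytopathic effect for EC50.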
`Fc1cccc(F)c1C1SCc2nc3ccccc3n21` (configuration not stated) [THIAZOLOBENZIMIDAZOLE] showed a Ratio of 45.
Work on `Oc1nc2ccc(Cl)cc2n1Cc1ccc2ccccc2c1` yielded a Ratio of over 64.
`O=c1[nH]c2ccc(Cl)cc2n1Cc1c(F)cccc1F` gave a Ratio of over 1766.
`CC(C)c1ccc(Cn2c(O)nc3ccc(Cl)cc32)cc1` was tested, and the Ratio was over 147.
`O=c1oc2ccc(Cl)cc2n1Cc1c(F)cccc1F` showed a Ratio of over 91.
`Oc1nc2ccc(Cl)cc2n1Cc1cccc2ccccc12` gave a Ratio of 57.
With `Oc1nc2cc(Cl)ccc2n1Cc1c(F)cccc1F` the Ratio was over 14.
Compound `Oc1nc2ccc(Cl)cc2n1Cc1c(Cl)cccc1Cl` has a Ratio of 83.

Each compound was assayed on CCRF-CEM (assay: Concentration required to protect CEM cells against Mutant K103N Strain). Conditions: Homo sapiens.
Assay type: functional, cell-based
Method in brief: as §1
Work on `Fc1cccc(F)c1C1SCc2nc3ccccc3n21` (configuration not stated) [THIAZOLOBENZIMIDAZOLE] yielded an EC50 of 15.6 µM.
In the case of `O=c1[nH]c2ccc(Cl)cc2n1Cc1c(F)cccc1F`, the EC50 is reported as over 20 µM.

These compounds were tested on MT4 (assay: Compound was tested for inhibition of the cytopathic effects of HIV-1 (IIIB) in MT-4 cells). Conditions: Homo sapiens.
Assay type: functional, cell-based
Method in brief: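 HIV-1-induced cytopathic effect measured in MT-4 cell cultures. EC50 is the concentration reducing the cytopathic effect by 50%. Cytotoxicity in MT-4 cells was run in parallel.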
`Fc1cccc(F)c1C1SCc2nc3ccccc3n21` (configuration not stated) [THIAZOLOBENZIMIDAZOLE] showed an EC50 of 1.39 µM.
`O=c1[nH]c2ccc(Cl)cc2n1Cc1c(F)cccc1F` showed an EC50 of 0.24 µM.

These compounds were tested on CCRF-CEM (assay: Concentration required to protect CEM cells against Mutant E138K Strain). Conditions: Homo sapiens.
Assay type: functional, cell-based
Method in brief: as §1
`Fc1cccc(F)c1C1SCc2nc3ccccc3n21` (configuration not stated) [THIAZOLOBENZIMIDAZOLE] was tested, and the EC50 was 1.73 µM.
For `O=c1[nH]c2ccc(Cl)cc2n1Cc1c(F)cccc1F`, the EC50 was 2.9 µM.
